# According to ChEMBL document CHEMBL2417486, “Exploring natural product chemistry and biology with multicomponent reactions. 5. Discovery of a novel tubulin-targeting scaffold derived from the rigidin family of marine alkaloids” (J Med Chem, 2013):
# Tests used:
# [1] = Aqueous solubility of the compound by spectrophotometric analysis; type: physicochemical
# How it was run: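 Compound dispersed in ultrapure water at >0.5 mg/mL; supernatant centrifuged repeatedly until no pellet remained, then diluted 1:2 (solution:DMSO). Concentration read from absorbance at peak 335–336 nm against a calibration line made in 1:2 water/DMSO, and corrected for the DMSO dilution.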
# [2] = system: HeLa; test: Growth inhibition of human HeLa cells after 48 hrs by MTT assay; type: functional
# How it was run: (§1)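 Cells seeded at 4 × 10^3 per well, grown 24 h, then treated 48 h at 0.004–100 µM from 100 or 25 mM DMSO stocks. Controls were 0.1% DMSO and phenyl arsine oxide. MTT (5 mg/mL) added for 2 h, formazan dissolved in DMSO, A490 read. […] HeLa/MCF-7 in DMEM, MES-SA lines in RPMI-1640, all with 10% FBS.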
# [3] = system: MCF7; test: Growth inhibition of human MCF7 cells after 48 hrs by MTT assay; type: functional; conditions: MCF7, 48 h; how it was run: as §1
Compound,solubility [1],GI50 [2],GI50 [3]
Nc1ncnc2[nH]c(C(=O)c3ccccc3)c(-c3cc(Br)cc(Br)c3)c12,,> 100 µM,> 100 µM
COc1cc(C(=O)c2[nH]c3[nH]c(=O)[nH]c(=O)c3c2-c2ccc(O)c(OC)c2)ccc1O,,> 100 µM,> 100 µM
COc1ccc(C(=O)c2[nH]c3[nH]c(=O)[nH]c(=O)c3c2-c2ccc(OC)cc2)cc1,,> 100 µM,> 100 µM
COc1cc(C(=O)c2[nH]c3[nH]c(=O)[nH]c(=O)c3c2-c2ccc(O)cc2)ccc1O,,> 100 µM,> 100 µM
Nc1ncnc2[nH]c(C(=O)c3ccccc3)c(-c3cccs3)c12,,28 µM,15 µM
COc1ccc(-c2c(C(=O)c3ccccc3)[nH]c3ncnc(-c4ccccc4)c23)cc1,,70 µM,75 µM
Nc1ncnc2[nH]c(C(=O)c3ccccc3)c(-c3cncc(Br)c3)c12,,> 100 µM,> 100 µM
O=C(c1ccccc1)c1[nH]c2ncnc(-c3ccccc3)c2c1-c1cccnc1,,45 µM,51 µM
COc1cc(-c2c(C(=O)c3ccccc3)[nH]c3[nH]cnc(=O)c23)cc(OC)c1OC,,48 µM,33 µM
COc1cc(-c2c(C(=O)c3ccc(F)cc3)[nH]c3[nH]c(=O)[nH]c(=O)c23)cc(OC)c1OC,,> 100 µM,> 100 µM
COc1ccc(-c2c(C(=O)c3ccccc3)[nH]c3[nH]c(=O)[nH]c(=O)c23)cc1,,80 µM,14 µM
O=C(c1ccccc1)c1[nH]c2[nH]c(=O)[nH]c(=O)c2c1-c1cc(Br)cc(Br)c1,,71 µM,47 µM

# Now those with a lower GI50 [2], led by results:
solubility [1],GI50 [2],GI50 [3],Compound
65 µM,0.065 µM,0.07 µM,O=C(c1ccccc1)c1[nH]c2[nH]cnc(=O)c2c1-c1cccc(F)c1
,5 µM,3 µM,COc1cc(-c2c(C(=O)c3ccc(O)cc3)[nH]c3[nH]cnc(=O)c23)ccc1O
,20 µM,8 µM,COc1ccc(C(=O)c2[nH]c3ncnc(-c4ccc(OC)cc4)c3c2-c2ccc(OC)cc2)cc1
,0.19 µM,0.25 µM,N#Cc1cccc(-c2c(C(=O)c3ccccc3)[nH]c3[nH]cnc(=O)c23)c1
,0.86 µM,1.09 µM,O=C(c1ccccc1)c1[nH]c2[nH]cnc(=O)c2c1-c1cccc(O)c1
,0.3 µM,0.11 µM,COc1ccc(C(=O)c2[nH]c3[nH]cnc(=O)c3c2-c2cc(Br)cc(Br)c2)cc1
,4.4 µM,3.9 µM,Nc1ncnc2[nH]c(C(=O)c3ccccc3)c(-c3ccccc3)c12
,0.1 µM,0.06 µM,O=C(c1ccccc1)c1[nH]c2[nH]cnc(=O)c2c1-c1cccc(Cl)c1
,0.4 µM,0.31 µM,O=C(c1ccc(OCc2ccccc2)cc1)c1[nH]c2[nH]cnc(=O)c2c1-c1cc(Br)cc(Br)c1
,8.2 µM,40 µM,COc1cc(-c2c(C(=O)c3ccccc3)[nH]c3[nH]cnc(=O)c23)cc(I)c1OC
,18 µM,10 µM,O=C(c1ccccc1)c1[nH]c2ncnc(-c3ccccc3)c2c1-c1cc(Br)cc(Br)c1
,0.88 µM,1.26 µM,O=C(c1ccccc1)c1[nH]c2[nH]cnc(=O)c2c1-c1cccnc1
